Results from PubChem BioAssay.
The source made the active and inactive calls.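 Rule for the calls: active = current rise at least 3 SD above the untreated control mean in each of two repeat wells; inactive = the rest.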

What follows are compounds tested against Potassium voltage-gated channel subfamily KQT member 1 (Homo sapiens) (UniProt P51787) (assay: KCNQ1 channel current potentiators, confirmation, orthogonal assay for KCNQ1 potentiator project, IonWorks patch clamp, KCNQ1-CHO cells (AID 493184)). Conditions: automated patch clamp current, at 10 µM.
How it was run: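 Test system: KCNQ1-expressing CHO cells. Medium: pH 7.4 external bath. Probe or stimulus: voltage step from -90 mV holding to +40 mV, 2,000 ms. Compound: 10 µM final, single point. Detection: automated perforated-patch electrophysiology. Read-out: percent current increase versus pre-compound level. Repeats: two replicates.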

Sequence of Potassium voltage-gated channel subfamily KQT member 1 (Homo sapiens) (P51787 whole entry, looked up): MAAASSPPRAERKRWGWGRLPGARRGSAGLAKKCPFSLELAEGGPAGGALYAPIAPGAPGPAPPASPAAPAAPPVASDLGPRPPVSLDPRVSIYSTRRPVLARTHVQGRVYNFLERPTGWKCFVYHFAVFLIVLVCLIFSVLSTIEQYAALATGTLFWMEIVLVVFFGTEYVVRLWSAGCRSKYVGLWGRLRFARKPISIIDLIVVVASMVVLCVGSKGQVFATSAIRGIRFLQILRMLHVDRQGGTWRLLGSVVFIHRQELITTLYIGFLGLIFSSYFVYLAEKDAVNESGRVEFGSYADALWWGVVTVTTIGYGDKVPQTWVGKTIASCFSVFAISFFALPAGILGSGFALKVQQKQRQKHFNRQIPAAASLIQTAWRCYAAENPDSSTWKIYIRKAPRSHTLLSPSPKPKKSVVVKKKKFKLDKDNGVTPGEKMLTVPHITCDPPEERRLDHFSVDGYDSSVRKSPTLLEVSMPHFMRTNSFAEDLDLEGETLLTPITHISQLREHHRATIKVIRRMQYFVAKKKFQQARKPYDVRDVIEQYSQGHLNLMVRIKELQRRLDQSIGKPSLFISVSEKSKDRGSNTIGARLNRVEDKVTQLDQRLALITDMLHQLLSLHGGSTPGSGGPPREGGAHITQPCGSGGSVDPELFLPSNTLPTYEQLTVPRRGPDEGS

outcome, inactive:
CC(C)(C)C(=O)NC1CC2CCCC(C1)N2C(=O)Nc1ccccc1 (stereo unspecified)
Fc1ccc(-c2csc(NC(=S)Nc3ccccc3)n2)cc1
O=C(NC(=S)Nc1ccc(N2CCCCC2)cc1)c1cccs1
Cc1ccc(C)c(S(=O)(=O)NCC(=O)N2CCCC2)c1
CC1CN(S(=O)(=O)c2ccc(Cl)c(C(F)(F)F)c2)CC(C)O1 (stereo unspecified)
S=c1[nH]c2ccc(Cl)cc2s1
Cc1ccc(Cn2c(SCC(=O)N3CC(=O)Nc4ccccc43)nc3ccccc3c2=O)cc1
COc1ccc(S(=O)(=O)NCCCN2CCOCC2)cc1F
O=C(NC(=S)Nc1ccc(N2CCOCC2)c(Cl)c1)c1sc2ccccc2c1Cl
Cc1cc(Cl)n2nc(C)c(-c3ccc(Cl)cc3)c2n1
O=C(NC(=S)Nc1ccccc1N1CCCCC1)c1cccs1
Cc1ccc(C)c(NC(=S)NNC(=O)c2csc3c2CCC(C)C3)c1 (stereo unspecified)
Oc1c(N=NC(=S)Nc2ccccc2F)c2ccccc2n1Cc1ccccc1F
S=c1[nH]cnc2scc(-c3ccccc3)c12
CCc1nnc(SCC(=O)Nc2nnc(C)s2)n1CC1CCCO1 (stereo unspecified)
C=CCn1c(O)c(N=NC(=S)Nc2ccccc2C)c2cc(S(=O)(=O)N3CCOCC3)ccc21
CC(Oc1ccc(Br)cc1)c1nc2c3ccccc3nc(=S)n2[nH]1 (stereo unspecified)
O=C(NC(=S)Nc1ccccc1N1CCOCC1)c1cccc([N+](=O)[O-])c1
Cc1nc2ccccn2c1C(=O)N/N=C/c1ccccc1
COc1ccc(OCC(=O)Nc2cccc(C(C)=O)c2)cc1
S=c1nc(-c2ccc(Br)cc2)oc2c1CCCC2
